{"source": "paper PMC3401475", "about": "(Nucleic Acids Research, 2012)", "key": {"[1]": {"system": "(CUG)10 RNA", "test": "SPR binding to", "outline": "(§1)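 Streptavidin coupled to both flow cells of a CM5 dextran chip after EDC/NHS activation. 5'-Biotin RNA captured at 200–1000 RU; reference cell biotin-blocked. Compound concentrations flowed in HBS-N (0.01 M HEPES, 0.15 M NaCl, pH 7.4) […]. Dissociation ≥200 s, then 0.5 or 1 M NaCl regeneration. Duplicate injections, buffer-blank subtracted. Global 1:1 Langmuir fit. KD averaged over two chips with different RNA densities. t1/2 = ln2/koff.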"}, "[2]": {"system": "(CCUG)10 RNA", "test": "SPR binding to", "outline": "as §1"}, "[3]": {"system": "human fibroblast cells", "test": "MTT cell viability, human fibroblasts", "type": "cell-based", "details": "at concentrations up to 500 µM"}, "[4]": {"test": "Relative fluorescence quantum yield", "type": "physicochemical", "details": "in methanol, excitation 362 nm"}, "[5]": {"system": "C2C12 mouse myoblasts", "test": "MTT cell toxicity, mouse myoblasts", "type": "cell-based", "details": "48 h, all concentrations tested", "outline": "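C2C12 myoblasts in DMEM (10% FBS, 1% penicillin–streptomycin) grown to ~80% confluence at 37°C under CO2. Compound at varying concentrations (up to 1 mM), 48 h, 37°C. MTT in medium added for 4 h at 37°C, then isopropanol solubilisation; absorbance read at 600 nm.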"}}, "note": "pKd: −log10 of the molar value.", "data": [{"smiles": "NC[C@@H]1O[C@H](O[C@H]2[C@@H](O)[C@H](O[C@@H]3[C@@H](O)[C@H](N)C[C@H](N)[C@H]3O[C@H]3O[C@H](CN)[C@@H](O)[C@H](O)[C@H]3N)O[C@@H]2CO)[C@H](N)[C@@H](O)[C@@H]1O", "note": "[Neomycin, Neomycin B]", "values": [{"measurement": "Residence time t1/2", "setting": "[1]; (CUG)10, t1/2 = ln2/kd", "value": 14, "unit": "s"}, {"measurement": "pKd", "setting": "[1]; read-out: Apparent KD, (CUG)10, HBS-N pH 7.4, average of two titrations", "value": 6.39}, {"measurement": "Residence time t1/2", "setting": "[2]; (CCUG)10, t1/2 = ln2/kd", "value": 4, "unit": "s"}, {"measurement": "pKd", "setting": "[2]; read-out: Apparent KD, (CCUG)10, HBS-N pH 7.4, average of two titrations", "value": 5.71}]}, {"smiles": "CCc1nc2cc3ccccc3cc2cc1C(=O)O", "note": "[Compound 2, ethylbenzo[g]quinoline carboxylic acid]", "values": [{"measurement": "Apparent KD", "setting": "[1]; (CUG)10, HBS-N pH 7.4, average of two titrations", "value": "complete lack of binding"}, {"measurement": "toxicity by MTT assay", "setting": "[3]", "value": "no toxicity"}, {"measurement": "fluorescence quantum yield relative to quinine sulfate", "setting": "[4]", "value": 0.64}]}, {"smiles": "CO[C@@]12[C@H](COC(N)=O)C3=C(C(=O)C(C)=C(N)C3=O)N1C[C@@H]1N[C@@H]12", "note": "[mitomycin C]", "values": [{"measurement": "toxicity by MTT assay", "setting": "[5]", "value": "significant toxicity"}]}]}
